According to ChEMBL document CHEMBL3627681, “Synthesis and biological evaluation of 1,3-diaryl pyrazole derivatives as potential antibacterial and anti-inflammatory agents” (2015):
In brackets after ≈: the same amount, converted by molar mass.

Tests used:
[1] = tested on: Staphylococcus aureus; assay: Antibacterial activity against Staphylococcus aureus RN4220 after 24 hrs by two-fold serial dilution method; type: functional; settings: RN4220, 24 h
How it was run: (§1)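 Broth microdilution in Mueller-Hinton broth. Bacteria grown to mid-log phase, diluted 1000-fold, and inoculated at 10⁵ CFU/mL. Test compounds in DMSO, final DMSO not above 0.05%, final concentrations 64-0.5 µg/mL. Incubation 24 h at 37 °C, growth read as absorbance at 650 nm. MIC taken as the lowest concentration giving complete growth inhibition. Run three times.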

[2] = tested on: Escherichia coli; assay: Antibacterial activity against Escherichia coli CCARM 1356 after 24 hrs by two-fold serial dilution method; type: functional; settings: CCARM 1356, 24 h
How it was run: (§2)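 Broth microdilution in Mueller-Hinton broth over final concentrations of 64–0.5. Bacteria were grown to mid-log phase and diluted 1000-fold, then inoculated at 10⁵ CFU/mL. Compounds were dissolved in DMSO, with final DMSO at most 0.05%. Plates were incubated 24 h at 37 °C and growth read as absorbance at 650 nm. MIC is the concentration giving complete growth inhibition. Three independent runs.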

[3] = tested on: Candida albicans; assay: Antifungal activity against Candida albicans 7535 by two-fold serial dilution method; type: functional
[4] = tested on: Staphylococcus aureus; assay: Antibacterial activity against Staphylococcus aureus 209 after 24 hrs by two-fold serial dilution method; type: functional; settings: Staphylococcus aureus, 209, 24 h; how it was run: as §1
[5] = tested on: Salmonella typhimurium; assay: Antibacterial activity against Salmonella typhimurium 2421 after 24 hrs by two-fold serial dilution method; type: functional, Salmonella enterica subsp. enterica serovar Typhimurium; settings: Salmonella enterica, 2421, 24 h; how it was run: as §2
[6] = tested on: Escherichia coli; assay: Antibacterial activity against Escherichia coli KCTC 1924 after 24 hrs by two-fold serial dilution method; type: functional; settings: KCTC 1924, 24 h; how it was run: as §2
[7] = tested on: Streptococcus mutans; assay: Antibacterial activity against Streptococcus mutans 3065 after 24 hrs by two-fold serial dilution method; type: functional; settings: Streptococcus mutans, 3065, 24 h; how it was run: as §2
[8] = tested on: Pseudomonas aeruginosa; assay: Antibacterial activity against Pseudomonas aeruginosa 2004 after 24 hrs by two-fold serial dilution method; type: functional; settings: Pseudomonas aeruginosa, 2004, 24 h; how it was run: as §2
[9] = tested on: Pseudomonas aeruginosa; assay: Antibacterial activity against Pseudomonas aeruginosa 2742 after 24 hrs by two-fold serial dilution method; type: functional; settings: Pseudomonas aeruginosa, 2742, 24 h; how it was run: as §2
[10] = tested on: Staphylococcus aureus; assay: Antibacterial activity against methicillin-resistant Staphylococcus aureus CCARM 3167 after 24 hrs by two-fold serial dilution method; type: functional; settings: CCARM 3167, 24 h; how it was run: as §1
[11] = tested on: Mus musculus; assay: Antiinflammatory activity in mouse assessed as inhibition of xylene-induced ear edema at 50 mg/kg, ip administered 30 mins before xylene challenge relative to control; type: functional
How it was run: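 Mice received compound freshly dissolved in DMSO, 50 mg/kg ip at 0.05 mL/20 g body weight; vehicle controls got DMSO alone. After 30 min, 20 µL xylene was applied to the right ear. After a further 30 min, 7 mm plugs were cut from treated and untreated ears and edema taken as their weight difference. Result is % edema reduction versus vehicle controls.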

[12] = tested on: Staphylococcus aureus; assay: Antibacterial activity against quinolone-resistant Staphylococcus aureus CCARM 3505 after 24 hrs by two-fold serial dilution method; type: functional; settings: CCARM 3505, 24 h; how it was run: as §1
[13] = tested on: Staphylococcus aureus; assay: Antibacterial activity against Staphylococcus aureus 503 after 24 hrs by two-fold serial dilution method; type: functional; settings: Staphylococcus aureus, 503, 24 h; how it was run: as §1
[14] = tested on: Staphylococcus aureus; assay: Antibacterial activity against quinolone-resistant Staphylococcus aureus CCARM 3519 after 24 hrs by two-fold serial dilution method; type: functional; settings: CCARM 3519, 24 h; how it was run: as §1
[15] = tested on: Staphylococcus aureus; assay: Antibacterial activity against methicillin-resistant Staphylococcus aureus CCARM 3506 after 24 hrs by two-fold serial dilution method; type: functional; settings: CCARM 3506, 24 h; how it was run: as §1
[16] = tested on: Escherichia coli; assay: Ratio of moxifloxacin MIC to compound MIC for Escherichia coli CCARM 1356 after 24 hrs by two-fold serial dilution method; type: functional

Compound	MIC [1] [µg/mL]	MIC [2] [µg/mL]	MIC [3] [µg/mL]	MIC [4] [µg/mL]	MIC [5] [µg/mL]	MIC [6] [µg/mL]	MIC [7] [µg/mL]	MIC [8] [µg/mL]	MIC [9] [µg/mL]	MIC [10] [µg/mL]	inhibition in vivo at 50 mg/kg [11] [%]	MIC [12] [µg/mL]	MIC [13] [µg/mL]	MIC [14] [µg/mL]	MIC [15] [µg/mL]	Ratio [16]
N=C(N)N/N=C/c1cn(-c2ccc([N+](=O)[O-])cc2[N+](=O)[O-])nc1-c1ccccc1F	8 (≈ 19.4 µM)	16 (≈ 38.8 µM)	4 (≈ 9.7 µM)	8 (≈ 19.4 µM)	16 (≈ 38.8 µM)	8 (≈ 19.4 µM)	16 (≈ 38.8 µM)	> 64	> 64	8 (≈ 19.4 µM)	87.2	8 (≈ 19.4 µM)	8 (≈ 19.4 µM)	8 (≈ 19.4 µM)	4 (≈ 9.7 µM)	
N=C(N)N/N=C/c1cn(-c2ccc([N+](=O)[O-])cc2[N+](=O)[O-])nc1-c1ccccc1	8 (≈ 20.3 µM)	16 (≈ 40.6 µM)	4 (≈ 10.1 µM)	8 (≈ 20.3 µM)	16 (≈ 40.6 µM)	8 (≈ 20.3 µM)	16 (≈ 40.6 µM)	> 64	> 64	8 (≈ 20.3 µM)	86.9	8 (≈ 20.3 µM)	8 (≈ 20.3 µM)	8 (≈ 20.3 µM)	8 (≈ 20.3 µM)	
N=C(N)N/N=C/c1cn(-c2ccc([N+](=O)[O-])cc2[N+](=O)[O-])nc1-c1ccccc1Br	4 (≈ 8.45 µM)	16 (≈ 33.8 µM)	2 (≈ 4.23 µM)	8 (≈ 16.9 µM)	16 (≈ 33.8 µM)	4 (≈ 8.45 µM)	16 (≈ 33.8 µM)	> 64	> 64	4 (≈ 8.45 µM)	78.1	4 (≈ 8.45 µM)	4 (≈ 8.45 µM)	8 (≈ 16.9 µM)	4 (≈ 8.45 µM)	
N=C(N)N/N=C/c1cn(-c2ccccc2)nc1-c1ccc(Br)cc1	4 (≈ 10.4 µM)	> 64	4 (≈ 10.4 µM)	8 (≈ 20.9 µM)	> 64	8 (≈ 20.9 µM)	> 64	> 64	> 64	8 (≈ 20.9 µM)	42.8	16 (≈ 41.7 µM)	4 (≈ 10.4 µM)	16 (≈ 41.7 µM)	4 (≈ 10.4 µM)	
CC(C)Cc1ccc(C(C)C(=O)O)cc1 (centres undefined) [IBUPROFEN]											29.6					
O=C(N/N=C/c1cn(-c2ccc([N+](=O)[O-])cc2[N+](=O)[O-])nc1-c1ccccc1Br)c1ccco1	> 64	> 64	> 64	> 64	> 64	> 64	> 64	> 64	> 64	> 64	17.5	> 64	> 64	> 64	> 64	
N=C(N)N/N=C/c1cn(-c2ccc([N+](=O)[O-])cc2[N+](=O)[O-])nc1-c1ccc(F)cc1	4 (≈ 9.7 µM)	8 (≈ 19.4 µM)	2 (≈ 4.85 µM)	4 (≈ 9.7 µM)	8 (≈ 19.4 µM)	4 (≈ 9.7 µM)	8 (≈ 19.4 µM)	> 64	> 64	4 (≈ 9.7 µM)	61.9	4 (≈ 9.7 µM)	4 (≈ 9.7 µM)	4 (≈ 9.7 µM)	4 (≈ 9.7 µM)	16
N=C(N)N/N=C/c1cn(-c2ccccc2)nc1-c1ccc(F)cc1	8 (≈ 24.8 µM)	> 64	8 (≈ 24.8 µM)	8 (≈ 24.8 µM)	> 64	8 (≈ 24.8 µM)	> 64	> 64	> 64	8 (≈ 24.8 µM)	61.4	16 (≈ 49.6 µM)	16 (≈ 49.6 µM)	16 (≈ 49.6 µM)	8 (≈ 24.8 µM)	
OC(Cn1cncn1)(Cn1cncn1)c1ccc(F)cc1F [FLUCONAZOLE]			1 (≈ 3.27 µM)													
O=C(N/N=C/c1cn(-c2ccc([N+](=O)[O-])cc2[N+](=O)[O-])nc1-c1cccc(Br)c1)c1ccco1	> 64	> 64	> 64	> 64	> 64	> 64	> 64	> 64	> 64	> 64	25.3	> 64	> 64	> 64	> 64	
CCC(C)n1ncn(-c2ccc(N3CCN(c4ccc(OCC5COC(Cn6cncn6)(c6ccc(Cl)cc6Cl)O5)cc4)CC3)cc2)c1=O (centres undefined) [ITRACONAZOLE]			0.06 (≈ 0.085 µM)													
N=C(N)N/N=C/c1cn(-c2ccc([N+](=O)[O-])cc2[N+](=O)[O-])nc1-c1ccccc1Cl	4 (≈ 9.33 µM)	16 (≈ 37.3 µM)	2 (≈ 4.66 µM)	8 (≈ 18.7 µM)	8 (≈ 18.7 µM)	4 (≈ 9.33 µM)	16 (≈ 37.3 µM)	> 64	> 64	4 (≈ 9.33 µM)	84.6	4 (≈ 9.33 µM)	4 (≈ 9.33 µM)	8 (≈ 18.7 µM)	4 (≈ 9.33 µM)	
COc1c(N2C[C@@H]3CCCN[C@@H]3C2)c(F)cc2c(=O)c(C(=O)O)cn(C3CC3)c12 [MOXIFLOXACIN]	0.25 (≈ 0.623 µM)	128 (≈ 319 µM)	0.5 (≈ 1.25 µM)		0.5 (≈ 1.25 µM)		0.25 (≈ 0.623 µM)	2 (≈ 4.98 µM)					2 (≈ 4.98 µM)	4 (≈ 9.96 µM)		
COc1c(N2CCNC(C)C2)c(F)cc2c(=O)c(C(=O)O)cn(C3CC3)c12 (centres undefined) [GATIFLOXACIN]	0.25 (≈ 0.666 µM)	16 (≈ 42.6 µM)	0.5 (≈ 1.33 µM)	2 (≈ 5.33 µM)	0.5 (≈ 1.33 µM)	2 (≈ 5.33 µM)	0.5 (≈ 1.33 µM)	1 (≈ 2.66 µM)	1 (≈ 2.66 µM)	2 (≈ 5.33 µM)		8 (≈ 21.3 µM)	2 (≈ 5.33 µM)	4 (≈ 10.7 µM)	2 (≈ 5.33 µM)	
N=C(N)N/N=C/c1cn(-c2ccc([N+](=O)[O-])cc2[N+](=O)[O-])nc1-c1ccccc1[N+](=O)[O-]	16 (≈ 36.4 µM)	32 (≈ 72.8 µM)	8 (≈ 18.2 µM)	32 (≈ 72.8 µM)	32 (≈ 72.8 µM)	16 (≈ 36.4 µM)	32 (≈ 72.8 µM)	> 64	> 64	16 (≈ 36.4 µM)	58.3	16 (≈ 36.4 µM)	16 (≈ 36.4 µM)	32 (≈ 72.8 µM)	8 (≈ 18.2 µM)	
O=C(N/N=C/c1cn(-c2ccc([N+](=O)[O-])cc2[N+](=O)[O-])nc1-c1cccc(Cl)c1)c1ccco1	> 64	> 64	> 64	> 64	> 64	> 64	> 64	> 64	> 64	> 64	26.2	> 64	> 64	> 64	> 64	
CCn1cc(C(=O)O)c(=O)c2cc(F)c(N3CCNCC3)cc21 [NORFLOXACIN]										8 (≈ 25.1 µM)		> 64		> 64	4 (≈ 12.5 µM)	
Cc1ccc(-c2nn(-c3ccc([N+](=O)[O-])cc3[N+](=O)[O-])cc2/C=N/NC(=O)c2ccco2)cc1	> 64	> 64	> 64	> 64	> 64	> 64	> 64	> 64	> 64	> 64	36	> 64	> 64	> 64	> 64	
O=C(N/N=C/c1cn(-c2ccc([N+](=O)[O-])cc2[N+](=O)[O-])nc1-c1ccccc1F)c1ccco1	> 64	> 64	> 64	> 64	> 64	> 64	> 64	> 64	> 64	> 64	28	> 64	> 64	> 64	> 64	
Cc1onc(-c2ccccc2)c1C(=O)N[C@@H]1C(=O)N2[C@@H]1SC(C)(C)[C@@H]2C(=O)O [OXACILLIN]										> 64		1 (≈ 2.49 µM)		1 (≈ 2.49 µM)	> 64	
N=C(N)N/N=C/c1cn(-c2ccccc2)nc1-c1ccc(Cl)cc1	16 (≈ 47.2 µM)	> 64	> 64	> 64	> 64	> 64	> 64	> 64	> 64	> 64	46	> 64	> 64	> 64	> 64	
